# Results: ChEMBL document CHEMBL1134785, “Synthesis and biological evaluation of prostaglandin-F alkylphosphinic acid derivatives as bone anabolic agents for the treatment of osteoporosis” (J Med Chem, 2001)
# Key:
# [1] = molecular target: T1, Prostaglandin F2-alpha receptor (Homo sapiens, UniProt P43088); assay: In vitro binding at FP human prostaglandin receptor using [3H]- PGF-2 alpha as radioligand
# How it was run: (§1)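 COS-7 cells transiently transfected with hFP plasmid and harvested 48 h later. Membranes from nitrogen cavitation and 100000g spin, taken up at 1 mg protein/mL in TME buffer pH 6.0. Each well held 100 μg membrane, 5 nM [3H]PGF2α and competitor, n=3, 1 h at 23 °C. Bound label collected by GF/B filtration, washed in TME, scintillation counted.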
# [2] = Dissociation constant was determined; type: physicochemical
# Thromboxane A2 receptor [3] = molecular target: T2, Thromboxane A2 receptor (Homo sapiens, UniProt P21731); assay: In vitro binding at TP human prostaglandin receptor using [3H]SQ-29,548 as radioligand
# T2 sequence (P21731 whole entry): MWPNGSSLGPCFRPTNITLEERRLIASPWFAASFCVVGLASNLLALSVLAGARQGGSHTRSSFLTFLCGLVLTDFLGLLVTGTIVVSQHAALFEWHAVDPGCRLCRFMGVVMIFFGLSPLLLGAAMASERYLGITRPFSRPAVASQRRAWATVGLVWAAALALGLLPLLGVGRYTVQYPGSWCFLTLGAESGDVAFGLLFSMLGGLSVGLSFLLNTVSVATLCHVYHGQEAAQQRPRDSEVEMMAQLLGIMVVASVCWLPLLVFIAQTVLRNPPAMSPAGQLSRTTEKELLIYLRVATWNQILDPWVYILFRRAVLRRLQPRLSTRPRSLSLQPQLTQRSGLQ
# How it was run: (§2)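 Receptors stably expressed in CHO cells, collected 4-5 days after seeding. Membranes made by lysis (Tris, EDTA, protease inhibitors) and 100000g pellet, then resuspended at 1 mg protein/mL in TME. Radioligands at 5 nM: [3H]PGE2 for EP2/EP3/EP4, [3H]Iloprost for IP, [3H]SQ-29548 for TP. Competition binding with filtration and counting.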
# [4] = molecular target: T3, Prostaglandin E2 receptor EP3 subtype (Homo sapiens, UniProt P43115); assay: In vitro binding at EP3 human prostaglandin receptor using [3H]PGE-2 as radioligand; how it was run: as §2
# T3 sequence (P43115 whole entry): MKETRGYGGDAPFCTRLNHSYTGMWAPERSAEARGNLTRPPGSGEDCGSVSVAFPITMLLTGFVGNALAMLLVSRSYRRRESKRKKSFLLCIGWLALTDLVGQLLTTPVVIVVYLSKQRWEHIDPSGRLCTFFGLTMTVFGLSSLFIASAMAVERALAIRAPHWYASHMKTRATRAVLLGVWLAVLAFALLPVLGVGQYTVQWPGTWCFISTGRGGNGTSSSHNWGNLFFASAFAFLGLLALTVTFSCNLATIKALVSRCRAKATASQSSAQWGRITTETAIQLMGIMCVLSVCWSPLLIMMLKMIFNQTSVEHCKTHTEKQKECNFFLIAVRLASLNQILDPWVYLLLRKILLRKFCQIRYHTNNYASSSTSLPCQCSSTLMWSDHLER
# Prostacyclin receptor = Prostacyclin receptor (Homo sapiens, UniProt P43119); assay: In vitro binding at prostanoid IP receptor using [3H]iloprost as radioligand; how it was run: as §2
# Chain of Prostacyclin receptor (P43119 whole entry): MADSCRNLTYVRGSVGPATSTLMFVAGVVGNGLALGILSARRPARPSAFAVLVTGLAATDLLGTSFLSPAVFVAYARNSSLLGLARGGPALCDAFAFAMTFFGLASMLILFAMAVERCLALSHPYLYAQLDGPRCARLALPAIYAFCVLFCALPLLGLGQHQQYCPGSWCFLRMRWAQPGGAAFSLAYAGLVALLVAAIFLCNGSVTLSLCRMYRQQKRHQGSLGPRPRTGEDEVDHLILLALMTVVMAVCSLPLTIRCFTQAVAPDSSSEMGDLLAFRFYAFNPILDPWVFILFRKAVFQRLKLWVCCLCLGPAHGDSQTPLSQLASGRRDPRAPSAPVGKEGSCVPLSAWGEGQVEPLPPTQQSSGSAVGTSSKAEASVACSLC
# [5] = molecular target: Prostaglandin E2 receptor EP2 subtype (Homo sapiens, UniProt P43116); assay: In vitro binding at EP2 human prostaglandin receptor using [3H]PGE-2 as radioligand; how it was run: as §2
# Chain of Prostaglandin E2 receptor EP2 subtype (P43116 whole entry): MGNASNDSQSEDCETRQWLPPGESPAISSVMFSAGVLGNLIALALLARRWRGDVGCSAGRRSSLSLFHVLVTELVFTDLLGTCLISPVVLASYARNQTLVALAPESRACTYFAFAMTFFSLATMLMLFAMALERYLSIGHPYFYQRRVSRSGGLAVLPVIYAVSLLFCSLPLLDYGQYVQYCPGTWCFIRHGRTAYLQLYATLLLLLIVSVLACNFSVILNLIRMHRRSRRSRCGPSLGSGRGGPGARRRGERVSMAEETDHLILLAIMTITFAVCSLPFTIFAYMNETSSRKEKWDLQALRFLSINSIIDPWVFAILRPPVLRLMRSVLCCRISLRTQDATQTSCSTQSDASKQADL
# [6] = molecular target: T4, Prostaglandin E2 receptor EP1 subtype (Homo sapiens, UniProt P34995); assay: In vitro binding at EP1 human prostaglandin receptor using [3H]PGE-2 as radioligand
# T4 sequence (P34995 whole entry): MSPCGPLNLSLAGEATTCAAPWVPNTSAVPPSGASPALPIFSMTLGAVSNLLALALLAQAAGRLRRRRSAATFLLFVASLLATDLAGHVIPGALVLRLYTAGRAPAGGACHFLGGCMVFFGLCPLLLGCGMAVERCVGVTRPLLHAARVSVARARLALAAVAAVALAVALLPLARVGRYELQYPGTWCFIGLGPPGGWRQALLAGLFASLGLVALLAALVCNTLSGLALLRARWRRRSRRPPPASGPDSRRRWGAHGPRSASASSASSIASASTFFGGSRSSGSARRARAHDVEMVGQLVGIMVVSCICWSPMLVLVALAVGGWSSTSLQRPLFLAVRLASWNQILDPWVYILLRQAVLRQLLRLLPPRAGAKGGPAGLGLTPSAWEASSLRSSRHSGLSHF
# How it was run: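 hEP1 transiently expressed in COS-7 cells by the hFP transfection and membrane protocol, with membranes in TME buffer pH 6.0. Competition binding used 5 nM [3H]PGE2, 1 h at 23 °C, filtration and scintillation counting.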
# [7] = molecular target: T1, Prostaglandin F2-alpha receptor; assay: In vitro binding at FP human prostaglandin receptor using [3H]PGF-2 alpha as radioligand; how it was run: as §1
# [8] = molecular target: T4, Prostaglandin E2 receptor EP1 subtype; assay: Functional activity in RAT-1 cells, transiently transfected with human prostaglandin EP1 receptor; type: cell-based
# How it was run: (§3)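 RAT-1 cells transiently transfected with the human receptor, carrying a stably transfected, constitutively expressed β-galactosidase reporter gene. EC50 read after timed hydrolysis of a galactosidase pseudosubstrate.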
# [9] = molecular target: T3, Prostaglandin E2 receptor EP3 subtype; assay: Functional activity in RAT-1 cells, transiently transfected with human prostaglandin EP3 receptor; type: cell-based; how it was run: as §3
# Thromboxane A2 receptor [10] = molecular target: T2, Thromboxane A2 receptor; assay: Functional activity in RAT-1 cells, transiently transfected with human prostaglandin TP receptor; type: cell-based; how it was run: as §3
# [11] = molecular target: T5, Prostaglandin D2 receptor (Homo sapiens, UniProt Q13258); assay: In vitro binding at DP human prostaglandin receptor using [3H]- PGD-2 as radioligand
# T5 sequence (Q13258 whole entry): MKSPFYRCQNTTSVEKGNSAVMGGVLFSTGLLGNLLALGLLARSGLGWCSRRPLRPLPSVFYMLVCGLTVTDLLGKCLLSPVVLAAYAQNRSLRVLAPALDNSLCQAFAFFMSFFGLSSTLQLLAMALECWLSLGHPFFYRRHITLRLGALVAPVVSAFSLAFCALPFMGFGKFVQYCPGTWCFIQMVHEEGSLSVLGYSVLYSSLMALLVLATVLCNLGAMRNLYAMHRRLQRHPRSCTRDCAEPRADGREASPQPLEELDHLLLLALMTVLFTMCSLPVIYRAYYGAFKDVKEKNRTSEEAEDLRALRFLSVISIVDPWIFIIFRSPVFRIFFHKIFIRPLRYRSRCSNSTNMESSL
# How it was run: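 hDP stably expressed in HEK-293 cells, collected 4-5 days after seeding. Membranes made by lysis and 100000g spin, then taken up at 1 mg protein/mL in TME buffer at pH 7.4. Competition binding used 5 nM [3H]PGD2, read by filtration and scintillation counting.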
# [12] = molecular target: Prostaglandin E2 receptor EP4 subtype (Homo sapiens, UniProt P35408); assay: In vitro binding at EP4 human prostaglandin receptor using [3H]PGE-2 as radioligand; how it was run: as §2
# Chain of Prostaglandin E2 receptor EP4 subtype (P35408 whole entry): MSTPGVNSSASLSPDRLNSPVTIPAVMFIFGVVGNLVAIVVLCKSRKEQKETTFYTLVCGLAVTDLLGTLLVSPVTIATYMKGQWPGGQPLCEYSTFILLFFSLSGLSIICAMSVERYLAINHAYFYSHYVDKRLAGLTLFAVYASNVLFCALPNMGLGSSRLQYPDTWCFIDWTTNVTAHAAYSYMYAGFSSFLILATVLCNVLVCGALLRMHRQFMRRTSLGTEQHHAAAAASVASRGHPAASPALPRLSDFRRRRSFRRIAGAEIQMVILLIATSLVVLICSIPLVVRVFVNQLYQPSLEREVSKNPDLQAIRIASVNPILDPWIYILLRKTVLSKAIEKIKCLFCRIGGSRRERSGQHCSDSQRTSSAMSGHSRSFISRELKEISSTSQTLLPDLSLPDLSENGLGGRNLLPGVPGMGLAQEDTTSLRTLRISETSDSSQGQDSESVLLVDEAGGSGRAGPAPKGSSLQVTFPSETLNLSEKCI
# Rattus norvegicus [13] = assay: Endosteal mineralizing surface measured Histomorphometrically after a does of 250 ug/kg in Tibial Diaphysis; type: functional
# Rattus norvegicus [14] = assay: Bone Volume /Tissue Volume (%)measured using micro Computed Tomography(CT) after a dose of 250 ug/kg in Vertebral Bone; type: functional
# Rattus norvegicus [15] = assay: Trabecular thickness measured Histomorphometrically after a dose of 250 ug/kg in proximal tibial metaphysis; type: functional, Trabecula
# Rattus norvegicus [16] = assay: Bone Volume /Tissue Volume (%)measured Histomorphometrically after a dose of 250 ug/kg in proximal tibial metaphysis; type: functional
# Rattus norvegicus [17] = assay: Derived trabecular no measured using micro Computed Tomography(CT) after a dose of 6000 ug/kg in Vertebral Bone; type: functional, Trabecula
# How it was run: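 Micro-CT of the fifth lumbar vertebra, measuring cancellous bone volume and architecture. Rats were 6 months old, OVX 60 days before treatment, then dosed daily for 60 days. Test-agent doses were 10–3000 µg/kg, given as a once-daily subcutaneous injection; 6 mg/kg/day was given to the positive-control group. Groups were compared with vehicle by ANOVA plus LSD test.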
# Rattus norvegicus [18] = assay: Marrow area measured Histomorphometrically after a dose of 250 ug/kg in Tibial Diaphysis; type: functional
# Rattus norvegicus [19] = assay: Bone Formation rate/tissue vol measured Histomorphometrically after a does of 250 ug/kg in proximal tibial metaphysis; type: functional
# Rattus norvegicus [20] = assay: Trabecular no measured Histomorphometrically after a dose of 250 ug/kg in proximal tibial metaphysis; type: functional, Trabecula
# Rattus norvegicus [21] = assay: Mineralizing apposition measured Histomorphometrically after a dose of 250 ug/kg in Tibial Diaphysis; type: functional
# Rattus norvegicus [22] = assay: Periosteal mineralizing surface measured Histomorphometrically after a does of 250 ug/kg in Tibial Diaphysis; type: functional
# Rattus norvegicus [23] = assay: Mineral apposition measured Histomorphometrically after a dose of 250 ug/kg in proximal tibial metaphysis; type: functional
# Rattus norvegicus [24] = assay: Bone Formation rate/bone measured Histomorphometrically after a dose of 250 ug/kg in proximal tibial metaphysis; type: functional
# Rattus norvegicus [25] = assay: Connectivity density measured using micro Computed Tomography(CT) after a dose of 250 ug/kg in Vertebral Bone; type: functional
# Rattus norvegicus [26] = assay: Directly measured thickness measured using micro Computed Tomography(CT) after a dose of 250 ug/kg in Vertebral Bone; type: functional
# Rattus norvegicus [27] = assay: Endosteal eroded surface measured Histomorphometrically after a dose of 250 ug/kg in Tibial Diaphysis; type: functional
# Rattus norvegicus [28] = assay: Tissue area measured Histomorphometrically after a dose of 250 ug/kg in Tibial Diaphysis; type: functional
# Rattus norvegicus [29] = assay: Mineral surface/bone surface measured Histomorphometrically after a dose of 250 ug/kg in proximal tibial metaphysis; type: functional
# Rattus norvegicus [30] = assay: Derived trabecular thickness measured using micro Computed Tomography(CT) after a dose of 250 ug/kg in Vertebral Bone; type: functional, Trabecula
# Rattus norvegicus [31] = assay: Mineral apposition measured Histomorphometrically after a dose of 3 ug/kg in proximal tibial metaphysis
# T1 sequence (P43088 whole entry): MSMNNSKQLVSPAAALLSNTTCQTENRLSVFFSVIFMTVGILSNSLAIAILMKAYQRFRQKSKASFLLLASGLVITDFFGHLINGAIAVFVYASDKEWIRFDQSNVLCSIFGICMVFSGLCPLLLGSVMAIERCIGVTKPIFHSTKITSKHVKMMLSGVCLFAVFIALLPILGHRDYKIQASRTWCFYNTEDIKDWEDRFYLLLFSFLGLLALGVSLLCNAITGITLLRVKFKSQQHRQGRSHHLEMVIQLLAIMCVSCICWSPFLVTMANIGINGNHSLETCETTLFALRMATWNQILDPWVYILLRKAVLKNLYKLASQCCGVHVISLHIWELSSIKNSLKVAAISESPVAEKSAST
smiles,measurement,setting,value
CCCCC[C@H](O)/C=C/[C@@H]1[C@@H](C/C=C\CCCP(=O)(O)OCC)[C@@H](O)C[C@H]1O,IC50,[1],> 10000 nM
same,pKa,[2],2.36
CCCCC[C@H](O)/C=C/[C@@H]1[C@@H](C/C=C\CCCC(=O)O)[C@@H](O)C[C@H]1O [DINOPROST],IC50,Thromboxane A2 receptor [3],> 10 µM
same,IC50,[4],110 nM
same,pKa,[2],4.77
same,IC50,Prostacyclin receptor,> 10 µM
same,IC50,[5],> 10 µM
same,IC50,[6],220 nM
CCCCC[C@H](O)/C=C/[C@@H]1[C@@H](C/C=C\CCCP(=O)(O)CCCC)[C@@H](O)C[C@H]1O,pKa,[2],3.36
same,IC50,[7],6700 nM
O=C(O)CCC/C=C\C[C@@H]1[C@@H](/C=C/[C@@H](O)COc2ccccc2)[C@H](O)C[C@@H]1O,EC50,[8],38 nM
same,pKa,[2],4.77
same,IC50,[7],2 nM
same,EC50,[9],186 nM
same,EC50,Thromboxane A2 receptor [10],510 nM
CCCCC[C@H](O)/C=C/[C@@H]1[C@@H](C/C=C\CCCP(C)(=O)O)[C@@H](O)C[C@H]1O,pKa,[2],3.1
same,IC50,[7],311 nM
CCCCC[C@H](O)/C=C/[C@@H]1[C@@H](C/C=C\CCC[PH](=O)O)[C@@H](O)C[C@H]1O,IC50,Thromboxane A2 receptor [3],> 10 µM
same,IC50,[4],> 10000 nM
same,pKa,[2],3.39
same,IC50,[11],> 10 µM
same,IC50,[7],114 nM
same,IC50,[12],> 10 µM
same,IC50,Prostacyclin receptor,> 10 µM
same,IC50,[5],> 10 µM
same,IC50,[6],> 10000 nM
CCCCC[C@H](O)/C=C/[C@@H]1[C@@H](C/C=C\CCCP(=O)(O)O)[C@@H](O)C[C@H]1O,IC50,[1],1000 nM
same,pKa,[2],2.38
O=C(O)CCC/C=C\CC1C(O)CC(O)C1/C=C/C(O)COc1cccc(Cl)c1 (centres undefined) [CLOPROSTENOL],Endosteal mineralizing surface,Rattus norvegicus [13],55.18%
same,Activity,Rattus norvegicus [14],42.04%
same,Trabecular thickness,Rattus norvegicus [15],53.9
same,Activity,Rattus norvegicus [16],9.5%
same,Derived trabecular number,Rattus norvegicus [17],4.6 mM⁻¹
same,Marrow area,Rattus norvegicus [18],0.7 mm
same,Activity,Rattus norvegicus [19],26.44%
same,Trabecular no.,Rattus norvegicus [20],1.77
same,Mineralizing apposition rate,Rattus norvegicus [21],1.6 µm/day
same,Periosteal mineralizing surface,Rattus norvegicus [22],9.91%
same,Mineral apposition rate,Rattus norvegicus [23],1.09 µm/day
same,Activity,Rattus norvegicus [24],286.86%
same,Connectivity density,Rattus norvegicus [25],61.13 mm**-3
same,Directly measured thickness,Rattus norvegicus [26],138 µm
same,Endosteal eroded surface,Rattus norvegicus [27],2.22%
same,Tissue area,Rattus norvegicus [28],4.78 mm
same,Activity,Rattus norvegicus [29],22.99%
same,Derived trabecular thickness,Rattus norvegicus [30],85.8 µm
CCCCC[C@H](O)/C=C/[C@@H]1[C@@H](C/C=C\CCCP(=O)(O)CC)[C@@H](O)C[C@H]1O,pKa,[2],3.24
same,IC50,[7],4100 nM
NCCCC(O)(P(=O)(O)O)P(=O)(O)O [ALENDRONIC ACID],Mineral apposition rate,Rattus norvegicus [31],0.63 µm/day
